Results pooled from the literature.
Target: Serine/threonine-protein kinase ULK1 (ULK1, Homo sapiens, UniProt O75385)
Residues used in one study (O75385 1-1050): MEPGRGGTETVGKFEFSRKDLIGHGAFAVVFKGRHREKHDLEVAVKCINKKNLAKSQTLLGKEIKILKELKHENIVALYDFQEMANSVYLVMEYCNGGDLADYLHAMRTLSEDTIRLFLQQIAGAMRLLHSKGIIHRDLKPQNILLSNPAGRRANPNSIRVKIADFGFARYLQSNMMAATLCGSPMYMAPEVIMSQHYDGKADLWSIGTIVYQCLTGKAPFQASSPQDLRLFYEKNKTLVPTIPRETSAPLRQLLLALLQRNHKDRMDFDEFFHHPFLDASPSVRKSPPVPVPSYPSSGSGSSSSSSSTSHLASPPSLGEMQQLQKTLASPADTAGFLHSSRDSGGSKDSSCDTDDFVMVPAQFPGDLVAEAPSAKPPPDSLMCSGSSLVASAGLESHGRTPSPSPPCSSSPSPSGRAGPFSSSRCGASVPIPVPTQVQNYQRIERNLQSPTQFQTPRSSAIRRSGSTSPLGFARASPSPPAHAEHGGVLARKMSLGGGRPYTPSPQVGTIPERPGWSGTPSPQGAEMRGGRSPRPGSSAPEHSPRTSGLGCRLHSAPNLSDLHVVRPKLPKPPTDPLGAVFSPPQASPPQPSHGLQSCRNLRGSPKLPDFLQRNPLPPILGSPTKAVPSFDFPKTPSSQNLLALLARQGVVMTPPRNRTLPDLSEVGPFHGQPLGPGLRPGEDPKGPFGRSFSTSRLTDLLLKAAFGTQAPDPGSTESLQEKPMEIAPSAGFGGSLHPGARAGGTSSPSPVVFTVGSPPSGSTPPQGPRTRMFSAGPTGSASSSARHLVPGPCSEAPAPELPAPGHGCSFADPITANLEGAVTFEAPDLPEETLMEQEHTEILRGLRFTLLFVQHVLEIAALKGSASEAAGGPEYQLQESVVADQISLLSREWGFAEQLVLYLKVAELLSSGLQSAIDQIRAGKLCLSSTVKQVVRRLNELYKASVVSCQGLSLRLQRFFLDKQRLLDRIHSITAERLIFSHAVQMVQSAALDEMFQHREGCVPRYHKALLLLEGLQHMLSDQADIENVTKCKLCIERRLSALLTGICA

| SMILES | effect on | technique | concentration | remaining binding [%] |
| --- | --- | --- | --- | --- |
| CNCc1ccccc1-c1csc([C@H](C)Nc2nc(C)nc3cc(OC)c(OC)cc23)c1 | cell-free assay | competition with immobilised ligand | 1 µM | 91 |
| FC(F)(F)Oc1cccc(-c2cnc3ccc(-c4ccncc4)nn23)c1 | binding | competition with immobilised ligand | 5 µM | 82 |
| CNC(=O)c1ccccc1Nc1cc(Nc2ccc(N3CCOCC3)cc2OC)ncc1C(F)(F)F | binding | competition with immobilised ligand | 1 µM | < 10 |
| O=C(NCCCN1CCOCC1)c1ccc(Nc2ncc(Cl)c(-c3ccc(Cl)s3)n2)cc1 | binding | competition with immobilised ligand | 1 µM | 3.5 |
| CCS(=O)(=O)c1cc2cc(C[C@](O)(CC(C)(C)c3ccc(F)cc3C(N)=O)C(F)(F)F)[nH]c2cn1 | cell-free assay | competition with immobilised ligand | 1 µM | 100 |
| CN(c1nccc(-c2cnn3ncccc23)n1)C1CC1 | binding |  | 1 µM | 85 |
| Cc1cnc(Nc2ccc(C(=O)N3CCC(N4CCCC4)CC3)cc2)nc1-c1cc2ccccc2s1 | binding | competition with immobilised ligand | 1 µM | 1.2 |
| COc1ccc2c(O[C@@H]3C[C@H]4C(=O)N[C@]5(C(=O)O)CC5/C=C\CCCCC[C@H](NC(=O)OC5CCCC5)C(=O)N4C3)cc(-c3csc(NC(=O)C(C)C)n3)nc2c1C (stereo partly drawn) | cell-free assay | competition with immobilised ligand | 1 µM | 93 |
| COc1cnc(Nc2cccc(S(N)(=O)=O)c2)nc1N1CCN(c2ccccc2)CC1 | binding | competition with immobilised ligand | 1 µM | 73 |
| O=C(c1ccc(Nc2ncc(Cl)c(-c3ccc(Cl)s3)n2)cc1)N1CCC(N2CCCC2)CC1 | binding | competition with immobilised ligand | 1 µM | 1.8 |
| CN(CCCC(F)(F)F)c1nccc(-c2cnn3ncccc23)n1 | binding |  | 1 µM | 79 |
| COc1cnc(Nc2cccc(S(N)(=O)=O)c2)nc1N1CCN(c2ccccc2)C(=O)C1 | binding | competition with immobilised ligand | 1 µM | 67 |
| N[C@@H]1CCN(c2nccc(-c3cnn4ncccc34)n2)C1 | binding |  | 1 µM | 100 |
| C[C@@H]1CN(c2cc(-c3nn(C)c4ccc(OC5(C)CC5)cc34)ncn2)C[C@H](C)O1 | cell-free assay | competition with immobilised ligand | 1 µM | 76 |
| O=C(Nc1c[nH]nc1C(=O)NC1CCNCC1)c1cc(F)cc(F)c1 | binding | competition with immobilised ligand | 1 µM | 100 |
| CN(C)c1ncc(F)c(-c2cnn3ncccc23)n1 | binding |  | 1 µM | 80 |
| O=C1CCc2cc(Nc3cc(OC4CCOCC4)c([N+](=O)[O-])cc3Cl)ccc2N1 | cell-free assay | competition with immobilised ligand | 1 µM | 87 |
| CN(C)c1nccc(-c2cnn3ncccc23)n1 | binding |  | 1 µM | 96 |
| Nc1ncc2c(n1)-c1c([nH]c3ccc(C#CC4CC4)cc13)CCCC2 | binding | competition with immobilised ligand | 1 µM | 92 |
| CN(C)C(=O)Cn1cc(-c2nc([C@@](C)(c3ccc(-c4cnc(N)nc4)cc3)C3CC3)no2)cn1 | cell-free assay | competition with immobilised ligand | 1 µM | 77 |
| F[C@@H]1CCN(c2nccc(-c3cnn4ncccc34)n2)C1 | binding |  | 1 µM | 89 |
